# Reference: ChEMBL document CHEMBL4219218, “P3-P4 ureas and reverse carbamates as potent HCV NS3 protease inhibitors: Effective transposition of the P4 hydrogen bond donor” (Bioorg Med Chem Lett, 2018)
# What was measured:
# [1] = Drug level in Sprague-Dawley rat liver at 15 mg/kg administered intraduodenally as single dose measured at 4 hrs by LC/MS/MS method; type: ADME, organism-based; conditions: read-out: Drug uptake
# Procedure, shortened: (§1)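 Single intraduodenal dose of 15 mg/kg to rats, n = 2. Plasma and liver exposure measured over a 4 h period, with a 4 h endpoint.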
# [2] = AUC in Sprague-Dawley rat plasma at 15 mg/kg administered intraduodenally as single dose measured at 4 hrs by LC/MS/MS method; type: ADME, organism-based; parameters: dose 15 mg/kg, time < 4 hr, route intraduodenal; procedure, shortened: as §1
Structure (SMILES),concentration at 4 h [1],AUC at 4 h [2]
C=C[C@@H]1C[C@]1(NC(=O)[C@@H]1C[C@@H](Oc2cc(-c3ccccc3)nc3cc(OC)ccc23)CN1C(=O)[C@@H](NC(=O)OC(C)(C)C)C(C)(C)C)C(=O)NS(=O)(=O)C1CC1,7850 ng/g,61 ng·h/mL
C=C[C@@H]1C[C@]1(NC(=O)[C@@H]1C[C@@H](Oc2cc(-c3ccccc3)nc3cc(OC)ccc23)CN1C(=O)[C@H]([C@@H](C)CC)N(C)C(=O)NC1CCCC1)C(=O)NS(=O)(=O)C1CC1,1240 ng/g,
C=C[C@@H]1C[C@]1(NC(=O)[C@@H]1C[C@@H](Oc2cc(-c3ccccc3)nc3cc(OC)ccc23)CN1C(=O)[C@@H](NC(=O)NC(C)(C)C)C(C)(C)C)C(=O)NS(=O)(=O)C1CC1,72 ng/g,17 ng·h/mL
C=C[C@@H]1C[C@]1(NC(=O)[C@@H]1C[C@@H](Oc2nccc3cc(OC)ccc23)CN1C(=O)[C@@H](NC(=O)N[C@H](C(=O)N1CCN(c2ncccn2)CC1)C(C)(C)C)C(C)(C)C)C(=O)NS(=O)(=O)C1CC1,87 ng/g,1630 ng·h/mL
C=C[C@@H]1C[C@]1(NC(=O)[C@@H]1C[C@@H](Oc2cc(-c3ccccc3)nc3cc(OC)ccc23)CN1C(=O)[C@@H](OC(=O)NC1CCCC1)C(C)(C)C)C(=O)NS(=O)(=O)C1CC1,3430 ng/g,95 ng·h/mL
C=C[C@@H]1C[C@]1(NC(=O)[C@@H]1C[C@@H](Oc2cc(-c3ccccc3)nc3cc(OC)ccc23)CN1C(=O)[C@H]([C@@H](C)CC)N(C)C(=O)NC(C)(C)C)C(=O)NS(=O)(=O)C1CC1,1780 ng/g,16 ng·h/mL
C=C[C@@H]1C[C@]1(NC(=O)[C@@H]1C[C@@H](Oc2cc(-c3ccccc3)nc3cc(OC)ccc23)CN1C(=O)[C@@H](OC(=O)NC(C)C)C(C)(C)C)C(=O)NS(=O)(=O)C1CC1,430 ng/g,
C=C[C@@H]1C[C@]1(NC(=O)[C@@H]1C[C@@H](Oc2cc(-c3ccccc3)nc3cc(OC)ccc23)CN1C(=O)[C@@H](OC(=O)NC(C)(C)C)C(C)(C)C)C(=O)NS(=O)(=O)C1CC1,3770 ng/g,82 ng·h/mL
C=C[C@@H]1C[C@]1(NC(=O)[C@@H]1C[C@@H](Oc2cc(-c3ccccc3)nc3cc(OC)ccc23)CN1C(=O)[C@@H](NC(=O)N(C)C(C)(C)C)C(C)(C)C)C(=O)NS(=O)(=O)C1CC1,2600 ng/g,32 ng·h/mL

# The remaining lines, values ahead:
concentration at 4 h [1],AUC at 4 h [2],Structure (SMILES)
64700 ng/g,7420 ng·h/mL,C=C[C@@H]1C[C@]1(NC(=O)[C@@H]1C[C@@H](Oc2nccc3cc(OC)ccc23)CN1C(=O)[C@@H](NC(=O)OC(C)(C)C)C(C)(C)C)C(=O)NS(=O)(=O)C1CC1
1110 ng/g,497 ng·h/mL,C=C[C@@H]1C[C@]1(NC(=O)[C@@H]1C[C@@H](Oc2nccc3cc(OC)ccc23)CN1C(=O)[C@@H](NC(=O)NC(C)(C)C)C(C)(C)C)C(=O)NS(=O)(=O)C1CC1
838 ng/g,3280 ng·h/mL,C=C[C@@H]1C[C@]1(NC(=O)[C@@H]1C[C@@H](Oc2nccc3cc(OC)ccc23)CN1C(=O)[C@@H](NC(=O)N[C@H](COC)C(C)(C)C)C(C)(C)C)C(=O)NS(=O)(=O)C1CC1
,91 ng·h/mL,C=C[C@@H]1C[C@]1(NC(=O)[C@@H]1C[C@@H](Oc2nccc3cc(OC)ccc23)CN1C(=O)[C@@H](NC(=O)N[C@H](C(=O)O)C(C)(C)C)C(C)(C)C)C(=O)NS(=O)(=O)C1CC1
4850 ng/g,632 ng·h/mL,C=C[C@@H]1C[C@]1(NC(=O)[C@@H]1C[C@@H](Oc2nccc3cc(OC)ccc23)CN1C(=O)[C@@H](NC(=O)N[C@H](C(=O)OC(C)(C)C)C(C)(C)C)C(C)(C)C)C(=O)NS(=O)(=O)C1CC1
